This passage reports IC50 results from ChEMBL document CHEMBL1151746, “Antitumor agents 6. Synthesis, structure-activity relationships, and biological evaluation of spiro[imidazolidine-4,3'-thieno[2,3-g]quinoline]-tetraones and spiro[thieno[2,3-g]quinoline-3,5'-[1,2,4]triazinane]-tetraones with potent antiproliferative activity” (J Med Chem, 2008).

Usually IC50 stands for the point on the concentration scale where inhibition reaches its midpoint. High values mean weaker potency, low ones greater potency.

Holding throughout (format): functional, cell-based
The test system of one assay is MT4. Nature of the assay: Antiproliferative activity against human MT4 cells after 96 hrs by MTT assay. In short, it runs like this:
(§1)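 Exponentially growing cells in RPMI 1640 with 10% FCS were resuspended at 1 × 10⁵ cells/mL in RPMI containing serial dilutions of compound (DMSO solution at 200 µM, diluted in medium). After 96 h at 37 °C, viability was read by MTT. Growth was taken as % of untreated controls, which grew at least three rounds. IC50 came from linear regression, as the mean of three independent determinations.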
(Tetrazolium assays rely on reduction of a dye to a coloured formazan, in cell work by metabolically active cells.)

For a further assay, the system named is HT-29. Nature of the assay: Antiproliferative activity against human HT-29 cells after 96 hrs by MTT assay. A digest of the protocol:
(§2)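 Solid-tumor cells in their specific media with 10% FCS were seeded at 5 × 10⁴ cells/mL and left to adhere 16 h. Serially diluted compound was then added (DMSO solution at 200 µM, diluted in medium). MTT viability was read 4 days later. IC50 came from linear regression against untreated controls, which grew at least three rounds, as the mean of three independent determinations.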

A further assay relates to CCRF-CEM. The experiment in a line: Antiproliferative activity against human CCRF-CEM cells after 96 hrs by MTT assay. In short, it runs like this:
as §1

Another assay deals with CCRF-SB. Nature of the assay: Antiproliferative activity against human CCRF-SB cells after 96 hrs by MTT assay. In short, it runs like this:
as §1

The test system of a further assay is MCF7. Nature of the assay: Antiproliferative activity against human MCF7 cells after 96 hrs by MTT assay. The settings on record: MCF7, 96 h. In short, it runs like this:
as §2

The next assay has as its system HeLa. The experiment in a line: Antiproliferative activity against human HeLa cells after 96 hrs by MTT assay. In short, it runs like this: as §2
Another assay deals with ACHN. The experiment in a line: Antiproliferative activity against human ACHN cells after 96 hrs by MTT assay. A digest of the protocol: as §2
A further assay has as its system SF-268. The experiment in a line: Antiproliferative activity against human SF-268 cells after 96 hrs by MTT assay. The settings on record: SF-268, 96 h. In short, it runs like this: as §2
The subject of the next assay is XF498. The experiment in a line: Antiproliferative activity against human XF498 cells after 96 hrs by MTT assay. The settings on record: XF498, 96 h. In short, it runs like this: as §2

With `O=C1C2=C(C(=O)c3ncccc31)C1(CS2)NC(=O)N(c2ccncc2)C1=O` (racemic), the IC50 with MT4 (Homo sapiens, MT4, 96 h) stood at 3 nM; in the assay with HT-29 (Homo sapiens, HT-29, 96 h) it was 2 nM; in the assay on CCRF-CEM, 2 nM; in the assay on CCRF-SB, 1 nM; with MCF7, 10 nM; in the assay with HeLa, 10 nM. For the same molecule, the IC50 was 80 nM in the assay on ACHN, 1100 nM in the assay with SF-268 and 1120 nM with XF498.
Regarding `O=C1NN(c2ccc([N+](=O)[O-])cc2)C(=O)C2(CSC3=C2C(=O)c2ncccc2C3=O)N1` (racemic), the IC50 with MT4 (Homo sapiens, MT4, 96 h) was 5 nM; in the assay with HT-29 (Homo sapiens, HT-29, 96 h), 1010 nM; in the assay on CCRF-CEM, 2 nM; in the assay with CCRF-SB, 2 nM; in the assay on MCF7, 550 nM; in the assay on HeLa it was 610 nM. The values for the IC50 in the assay on ACHN, in the assay with SF-268 and in the assay with XF498 were 650 nM, 3550 nM and 4800 nM, respectively.
On to `CCc1ccc(N2C(=O)NC3(CSC4=C3C(=O)c3ncccc3C4=O)C2=O)cc1` (racemic), for which the IC50 with MT4 (Homo sapiens, MT4, 96 h) came out at 1 nM; with HT-29 (Homo sapiens, HT-29, 96 h), 1 nM; with CCRF-CEM it was 10 nM; in the assay with CCRF-SB, 10 nM; in the assay with MCF7 it was 50 nM; in the assay on HeLa, 5 nM. For the same molecule, the IC50 in the assay on ACHN stood at 5 nM; in the assay with SF-268, 450 nM; with XF498, 1200 nM.
As to `O=C1NNC(=O)C2(CSC3=C2C(=O)c2ncccc2C3=O)N1` (racemic), the IC50 was 450 nM in the assay with CCRF-CEM; 48 nM in the assay on CCRF-SB; 1250 nM in the assay with MCF7; 980 nM in the assay with HeLa; 1050 nM with ACHN; 4820 nM in the assay with SF-268. In the assay with XF498, this molecule registered an IC50 of 5000 nM.
Regarding `CCCCc1ccc(N2C(=O)NC3(CSC4=C3C(=O)c3ncccc3C4=O)C2=O)cc1` (racemic), the IC50 in the assay with MT4 (Homo sapiens, MT4, 96 h) was determined as 200 nM; with HT-29 (Homo sapiens, HT-29, 96 h) it was 50 nM; with CCRF-CEM, 150 nM; with CCRF-SB, 190 nM; in the assay with MCF7 it was 70 nM; in the assay with HeLa it was 90 nM. The IC50 stood at 50 nM with ACHN, 400 nM in the assay on SF-268 and 950 nM in the assay with XF498.
In the case of `O=C1NC(=O)C2(CSC3=C2C(=O)c2ncccc2C3=O)N1` (stereo in doubt; (-)-2), the IC50 in the assay on MT4 (mt4) came to 120 nM; with HT-29 (ht-29), 180 nM.
For `O=C1NC(=O)C2(CSC3=C2C(=O)c2ncccc2C3=O)N1` (racemic), the IC50 came to 120 nM with CCRF-CEM; 150 nM in the assay on CCRF-SB; 120 nM in the assay with MCF7; 150 nM in the assay with HeLa; 80 nM in the assay on ACHN; 3100 nM in the assay on SF-268. This molecule returned an IC50 in the assay on XF498 of 3120 nM.
For the molecule `O=C1NNC(=O)C2(CSC3=C2C(=O)c2ncccc2C3=O)N1` (stereo in doubt; (+)-3), the 50% inhibitory concentration (IC50) with MT4 (Homo sapiens, MT4, 96 h) is 550 nM; in the assay with HT-29 (Homo sapiens, HT-29, 96 h) it was 1580 nM.
For the molecule `COc1ccc(N2C(=O)NC3(CSC4=C3C(=O)c3ncccc3C4=O)C2=O)cc1` (racemic), the IC50 came to 70 nM in the assay with MT4 (Homo sapiens, MT4, 96 h); 2 nM with HT-29 (Homo sapiens, HT-29, 96 h); 50 nM in the assay with CCRF-CEM; 10 nM in the assay with CCRF-SB; 50 nM in the assay with MCF7; 1 nM in the assay on HeLa. For the same molecule, the IC50 in the assay on ACHN stood at 50 nM; with SF-268, 650 nM; in the assay on XF498, 650 nM.
As for `O=C1C2=C(C(=O)c3ncccc31)C1(CS2)NC(=O)N(c2ccc([N+](=O)[O-])cc2)C1=O` (racemic), the IC50 amounted to 8 nM in the assay with MT4 (Homo sapiens, MT4, 96 h); 250 nM with HT-29 (Homo sapiens, HT-29, 96 h); 1 nM in the assay with CCRF-CEM; 2 nM with CCRF-SB; 350 nM with MCF7; 100 nM in the assay with HeLa. Further, the IC50 in the assay with ACHN amounted to 100 nM; with SF-268, 1520 nM; in the assay on XF498, 1030 nM.
Take `O=C1NN(c2ccc(Cl)cc2)C(=O)C2(CSC3=C2C(=O)c2ncccc2C3=O)N1` (racemic): the IC50 with MT4 (Homo sapiens, MT4, 96 h) amounted to 150 nM; in the assay on HT-29 (Homo sapiens, HT-29, 96 h), 220 nM; in the assay with CCRF-CEM, 50 nM; with CCRF-SB, 51 nM; in the assay with MCF7 it was 110 nM; in the assay with HeLa, 150 nM. The IC50 in the assay on ACHN was 360 nM; in the assay with SF-268, 2000 nM; with XF498, 2500 nM.
For `CC(C)(C)c1ccc(N2C(=O)NC3(CSC4=C3C(=O)c3ncccc3C4=O)C2=O)cc1` (racemic), the IC50 with MT4 (Homo sapiens, MT4, 96 h) worked out at 200 nM; in the assay with HT-29 (Homo sapiens, HT-29, 96 h) it was 150 nM; in the assay with CCRF-CEM, 200 nM; in the assay with CCRF-SB, 200 nM; in the assay with MCF7, 130 nM; in the assay with HeLa it was 100 nM. Besides, the IC50 in the assay with ACHN turned out to be 150 nM; in the assay with SF-268 it was 500 nM; with XF498, 850 nM.
With `O=C1NC(=O)C2(CSC3=C2C(=O)c2ncccc2C3=O)N1` (single isomer, unassigned; (+)), the IC50 was found to be 130 nM with MT4 (Homo sapiens, MT4, 96 h) and 190 nM in the assay with HT-29 (Homo sapiens, HT-29, 96 h).
For `Cc1ccc(N2C(=O)NC3(CSC4=C3C(=O)c3ncccc3C4=O)C2=O)cc1` (racemic), the IC50 was found to be 27 nM in the assay on MT4 (Homo sapiens, MT4, 96 h); 1 nM in the assay with HT-29 (Homo sapiens, HT-29, 96 h); 20 nM in the assay with CCRF-CEM; 20 nM with CCRF-SB; 2 nM with MCF7; 2 nM in the assay on HeLa. Also, the IC50 in the assay on ACHN was found to be 12 nM; with SF-268, 660 nM; with XF498, 1350 nM.
For `O=C1C2=C(C(=O)c3ncccc31)C1(CS2)NC(=O)N(c2ccccc2)C1=O` (racemic), the IC50 worked out at 25 nM in the assay on MT4 (Homo sapiens, MT4, 96 h); 2 nM in the assay on HT-29 (Homo sapiens, HT-29, 96 h); 10 nM in the assay on CCRF-CEM; 30 nM with CCRF-SB; 1 nM in the assay with MCF7; 3 nM in the assay with HeLa. Besides, the IC50 turned out to be 21 nM with ACHN, 1700 nM in the assay on SF-268 and 1510 nM with XF498.
In the case of `Cc1ccc(N2NC(=O)NC3(CSC4=C3C(=O)c3ncccc3C4=O)C2=O)cc1` (racemic), the IC50 in the assay with MT4 (Homo sapiens, MT4, 96 h) came out at 100 nM; in the assay on HT-29 (Homo sapiens, HT-29, 96 h), 200 nM; in the assay on CCRF-CEM it was 70 nM; with CCRF-SB, 37 nM; in the assay on MCF7, 410 nM; with HeLa, 210 nM. In addition, the IC50 with ACHN is 500 nM; with SF-268, 2100 nM; with XF498, 3800 nM.
For `O=C1NNC(=O)C2(CSC3=C2C(=O)c2ncccc2C3=O)N1` (single isomer, unassigned; (-)), the IC50 in the assay on MT4 (mt4) came out at 500 nM; in the assay on HT-29 (ht-29), 1600 nM.
`O=C1NN(c2ccccc2)C(=O)C2(CSC3=C2C(=O)c2ncccc2C3=O)N1` (racemic): the IC50 was 150 nM in the assay on MT4 (Homo sapiens, MT4, 96 h); 550 nM in the assay on HT-29 (Homo sapiens, HT-29, 96 h); 90 nM in the assay with CCRF-CEM; 39 nM in the assay with CCRF-SB; 150 nM with MCF7; 210 nM with HeLa. The IC50 in the assay on ACHN worked out at 940 nM; with SF-268, 2200 nM; in the assay with XF498 it was 4550 nM.
On to `CCN(CC)c1ccc(N2C(=O)NC3(CSC4=C3C(=O)c3ncccc3C4=O)C2=O)cc1` (racemic), for which the IC50 in the assay on MT4 (Homo sapiens, MT4, 96 h) came out at 8 nM; in the assay on HT-29 (Homo sapiens, HT-29, 96 h), 50 nM; in the assay with CCRF-CEM, 20 nM; with CCRF-SB, 9 nM; with MCF7, 30 nM; in the assay with HeLa it was 50 nM. For the same molecule, the IC50 with ACHN came to 20 nM; in the assay on SF-268 it was 960 nM; in the assay on XF498 it was 730 nM.
